Results taken from ChEMBL document CHEMBL1821638, “Targeting the human malaria parasite Plasmodium falciparum: in vitro identification of a new antiplasmodial hit in 4-phenoxy-2-trichloromethylquinazoline series” (Eur J Med Chem, 2011).
Activity calls are given as the source filed them. The rule behind the calls is not given here.

Legend:
[1] = test system: Plasmodium falciparum; experiment: Antiplasmodial activity against chloroquine, pyrimethamine and proguanil-resistant Plasmodium falciparum W2 infected in human A positive erythrocytes after 72 hrs by SYBR Green I assay; format: functional, organism-based; details: W2, 72 h
[2] = Selectivity index, ratio of CC50 for human HepG2 cells to IC50 for chloroquine, pyrimethamine and proguanil-resistant Plasmodium falciparum W2; format: functional
[3] = Cytotoxicity against human HepG2 cells after 72 hrs by MTT assay; format: cell-based
Procedure, shortened: (§1)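 HepG2 or HFF cells seeded in RPMI with 10% foetal bovine serum, L-glutamine and penicillin/streptomycin, 37 °C, 6% CO₂; after 24 h, medium with various compound concentrations added for 72 h. Wells checked microscopically for precipitate. MTT in serum-free medium 2 h at 37 °C, formazan dissolved in DMSO, absorbance at 570 nm (630 nm reference). Viability as percent of untreated control; doxorubicin reference.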

[4] = Solubility of the compound; format: physicochemical
[5] = test system: HepG2; experiment: Cytotoxicity against human HepG2 cells at > 125 uM after 72 hrs by MTT assay; format: cell-based; details: hepg2, 72 h; procedure, shortened: as §1
[6] = test system: Toxoplasma gondii; experiment: Antiparasitic activity against Toxoplasma gondii PRU tachyzoites harboring beta-Gal gene infected in human HFF cells after 72 hrs by microtiter plate based assay; format: functional, cell-based
Procedure, shortened: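 T. gondii PRU-b-Gal tachyzoites kept by serial passage in confluent human foreskin fibroblast (HFF) monolayers. Compounds in DMSO (final <0.5% v/v) added at various concentrations in triplicate. Controls: DMSO-treated, pyrimethamine, and uninfected drug-free monolayers. Incubated 72 h at 37 °C, 6% CO2. Read by colorimetric microtiter assay.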

[7] = Cytotoxicity against human HFF cells after 72 hrs by MTT assay; format: cell-based; procedure, shortened: as §1
[8] = test system: Plasmodium falciparum; experiment: Antiplasmodial activity against chloroquine, pyrimethamine and proguanil-resistant Plasmodium falciparum W2 infected in human A positive erythrocytes at > 50 uM after 72 hrs by SYBR Green I assay; format: functional, organism-based
Procedure, shortened: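 W2 strain kept in continuous culture in A+ human erythrocytes at 2.5% hematocrit. Medium was RPMI 1640 with 25 mM HEPES, 25 mM NaHCO3 and 10% A+ human serum, at 37 °C under 5% O2/5% CO2/90% N2, parasitaemia 1–6%. Drug exposure 72 h. Lysis buffer with SYBR Green I, saponin and Triton X-100, 15 min at 37 °C. Fluorescence read at ex 497/em 520 nm. IC50 by non-linear regression, mean of three independent experiments.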

[9] = test system: Salmonella typhimurium; experiment: Mutagenic activity in Salmonella Typhimurium TA97a assessed as number of spontaneous and drug-induced revertants at 25 to 125 nM after 48 hrs by Ames test; format: toxicity, organism-based; details: salmonella enterica subsp. enterica serovar typhimurium, 0.125 µM
Procedure, shortened: (§2)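 Salmonella tester strains grown overnight in nutrient broth. Compound in DMSO added to 0.1 mL culture and preincubated 1 h at 37 °C with shaking, in duplicate. Mixed with 2 mL molten top agar and plated on Vogel-Bonner minimal agar. After 48 h at 37 °C, spontaneous and induced revertants per plate counted for each dose by laser colony counter, against negative controls.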

[10] = test system: Salmonella typhimurium; experiment: Mutagenic activity in Salmonella Typhimurium TA102 assessed as number of spontaneous and drug-induced revertants at 25 to 125 nM after 48 hrs by Ames test; format: toxicity, organism-based; details: salmonella enterica subsp. enterica serovar typhimurium, 0.125 µM; procedure, shortened: as §2
[11] = test system: Salmonella typhimurium; experiment: Mutagenic activity in Salmonella Typhimurium TA100 assessed as number of spontaneous and drug-induced revertants at 25 to 125 nM after 48 hrs by Ames test; format: toxicity, organism-based; details: salmonella enterica subsp. enterica serovar typhimurium, 0.125 µM; procedure, shortened: as §2
[12] = test system: Salmonella typhimurium; experiment: Mutagenic activity in Salmonella Typhimurium TA98 assessed as number of spontaneous and drug-induced revertants at 25 to 125 nM after 48 hrs by Ames test; format: toxicity, organism-based; details: salmonella enterica subsp. enterica serovar typhimurium, 0.125 µM; procedure, shortened: as §2

Compound	IC50 [1]	Ratio CC50/IC50 [2]	CC50 at 72 h [3]	other results
Fc1cccc(Oc2nc(C(Cl)(Cl)Cl)nc3ccccc23)c1	2.3 µM	18.1	41.7 µM	–
O=[N+]([O-])c1ccc(Oc2nc(C(Cl)(Cl)Cl)nc3ccccc23)cc1	3.5 µM	>4.6	> 16 µM	solubility [4]: Insoluble
COc1cccc(Oc2nc(C(Cl)(Cl)Cl)nc3ccccc23)c1	1.9 µM	0.3	0.6 µM	–
Clc1nc(C(Cl)(Cl)Cl)nc2ccccc12	–	>2.3	–	Activity [5]: Non-toxic
FC(F)(F)c1cccc(Oc2nc(C(Cl)(Cl)Cl)nc3ccccc23)c1	2.3 µM	10.9	25.1 µM	–
C[C@H]1c2cccc(O)c2C(=O)C2=C(O)[C@]3(O)C(=O)C(C(N)=O)=C(O)[C@@H](N(C)C)[C@@H]3[C@@H](O)[C@@H]21.O [DOXYCYCLINE]	4.8 µM	4.2	20 µM	–
Clc1cccc(Oc2nc(C(Cl)(Cl)Cl)nc3ccccc23)c1	2.4 µM	10.9	26.1 µM	–
Cc1ccccc1Oc1nc(C(Cl)(Cl)Cl)nc2ccccc12	5.5 µM	4.6	25.1 µM	–
CCc1nc(N)nc(N)c1-c1ccc(Cl)cc1 [PYRIMETHAMINE]	–	–	7.1 µM	IC50 [6]: 1.1 µM; CC50 at 72 h [7]: > 50 µM
Oc1nc(C(Cl)(Cl)Cl)nc2ccccc12	–	<0.42	21 µM	Activity [8]: inactive
Cc1cccc(Oc2nc(C(Cl)(Cl)Cl)nc3ccccc23)c1	2.9 µM	2.6	7.6 µM	–
FC(F)(F)c1nc(Oc2ccc(Cl)cc2)c2ccccc2n1	68 µM	1.1	72 µM	–
Cc1ccc(Oc2nc(C(Cl)(Cl)Cl)nc3ccccc23)cc1C	3.3 µM	8.8	29 µM	–
FC(F)(F)c1ccc(Oc2nc(C(Cl)(Cl)Cl)nc3ccccc23)cc1	1.8 µM	16.4	29.6 µM	–
FC(F)(F)c1ccccc1Oc1nc(C(Cl)(Cl)Cl)nc2ccccc12	3.3 µM	10.6	34.9 µM	–
Cc1ccc(Oc2nc(C(Cl)(Cl)Cl)nc3ccccc23)cc1	3.2 µM	13.4	42.8 µM	–
Fc1ccccc1Oc1nc(C(Cl)(Cl)Cl)nc2ccccc12	5 µM	7.7	38.3 µM	–
O=[N+]([O-])c1cccc(Oc2nc(C(Cl)(Cl)Cl)nc3ccccc23)c1	3 µM	12.1	36.3 µM	–
O=[N+]([O-])c1ccccc1Oc1nc(C(Cl)(Cl)Cl)nc2ccccc12	4.9 µM	>1.6	> 8 µM	solubility [4]: Insoluble
ClC(Cl)(Cl)c1nc(Oc2ccccc2)c2ccccc2n1	3.1 µM	16	50 µM	–
Cc1nc(Oc2ccc(Cl)cc2)c2ccccc2n1	28 µM	0.9	26 µM	–
Fc1ccc(Oc2nc(C(Cl)(Cl)Cl)nc3ccccc23)cc1	2.4 µM	12.3	29.5 µM	–
COc1ccc(Oc2nc(C(Cl)(Cl)Cl)nc3ccccc23)cc1	2.9 µM	11.8	34.1 µM	–
ClC(Cl)(Cl)c1nc(Oc2cccc3ccccc23)c2ccccc2n1	3.9 µM	0.6	2.4 µM	–
COc1ccccc1Oc1nc(C(Cl)(Cl)Cl)nc2ccccc12	6 µM	1.1	6.7 µM	–
Clc1ccccc1Oc1nc(C(Cl)(Cl)Cl)nc2ccccc12	4.4 µM	7.6	33.6 µM	–
ClC(Cl)(Cl)c1nc(Oc2ccc3ccccc3c2)c2ccccc2n1	2.3 µM	1.6	3.6 µM	–
COc1cccc2c1C(=O)c1c(O)c3c(c(O)c1C2=O)C[C@@](O)(C(=O)CO)C[C@@H]3O[C@H]1C[C@H](N)[C@H](O)[C@H](C)O1 [DOXORUBICIN]	–	–	0.2 µM	Activity [9]: Toxic; Activity [10]: Toxic; Activity [11]: Toxic; Activity [12]: Toxic; CC50 at 72 h [7]: 0.03 µM
